One assay concerns the target T1, Adenosine receptor A3 (Homo sapiens, UniProt P0DMS8).
T1 sequence (P0DMS8 whole entry): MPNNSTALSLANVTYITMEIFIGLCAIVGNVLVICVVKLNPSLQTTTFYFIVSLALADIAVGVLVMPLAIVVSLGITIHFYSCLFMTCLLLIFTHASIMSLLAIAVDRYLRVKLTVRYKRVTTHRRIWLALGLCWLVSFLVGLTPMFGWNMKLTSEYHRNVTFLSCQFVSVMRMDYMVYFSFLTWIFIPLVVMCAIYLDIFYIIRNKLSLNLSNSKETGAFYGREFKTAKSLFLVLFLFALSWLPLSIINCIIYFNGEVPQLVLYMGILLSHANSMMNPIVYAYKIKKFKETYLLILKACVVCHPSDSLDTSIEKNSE
The experiment in a line: Displacement of [125I]I-AB-MECA from human adenosine A3 receptor expressed in CHO cells. Type of assay: cell-based. For orientation: Displacement assays read how much labelled ligand stays bound in the presence of the test substance.

Assay [1] deals with T2, Adenosine receptor A1 (Homo sapiens) (UniProt P30542).
T2 sequence (whole entry): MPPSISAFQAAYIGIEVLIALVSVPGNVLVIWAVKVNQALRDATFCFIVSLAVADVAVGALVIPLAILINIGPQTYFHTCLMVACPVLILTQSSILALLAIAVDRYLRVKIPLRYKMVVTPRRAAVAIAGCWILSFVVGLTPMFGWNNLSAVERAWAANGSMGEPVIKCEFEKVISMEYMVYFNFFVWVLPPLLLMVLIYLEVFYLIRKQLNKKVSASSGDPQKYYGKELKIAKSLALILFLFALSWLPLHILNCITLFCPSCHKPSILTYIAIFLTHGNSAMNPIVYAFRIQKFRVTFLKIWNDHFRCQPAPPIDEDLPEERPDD
The experiment in a line: Displacement of [3H]R-PIA from human adenosine A1 receptor expressed in CHO cells at 10 uM. Type of assay: cell-based. A digest of the protocol: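 Single-point test at 10 μM on membranes of CHO cells stably expressing human A1 receptor, read as percent inhibition of [3H]R-PIA agonist binding. Nonspecific binding was defined with 10 μM NECA.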

Assay [2] concerns the target T3, Adenosine receptor A2a (Homo sapiens, UniProt P29274). The assay is described as follows: Displacement of [3H]2-[p-(2-carboxyethyl)phenyl-ethylamino]-5'-N-ethylcarboxamidoadenosine from human adenosine A2a receptor expressed in HEK293 cells. Type of assay: cell-based.
Target sequence in this assay (P29274 whole entry): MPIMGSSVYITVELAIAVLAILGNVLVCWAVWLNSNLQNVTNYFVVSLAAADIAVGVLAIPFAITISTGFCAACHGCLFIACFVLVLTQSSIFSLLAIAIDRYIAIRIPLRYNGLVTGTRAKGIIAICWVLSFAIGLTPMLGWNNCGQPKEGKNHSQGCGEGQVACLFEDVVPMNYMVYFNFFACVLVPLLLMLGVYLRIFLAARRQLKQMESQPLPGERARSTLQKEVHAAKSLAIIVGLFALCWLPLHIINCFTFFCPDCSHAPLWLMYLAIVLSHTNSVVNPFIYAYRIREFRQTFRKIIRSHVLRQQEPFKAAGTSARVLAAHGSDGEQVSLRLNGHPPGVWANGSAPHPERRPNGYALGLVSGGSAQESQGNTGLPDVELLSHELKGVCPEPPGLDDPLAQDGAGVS
For a further assay, the target named is T4, Adenosine receptor A1 (Homo sapiens, UniProt P30542).
T4 sequence (P30542 whole entry): T2 sequence (whole entry)
The experiment in a line: Displacement of [3H]R-PIA from human adenosine A1 receptor expressed in CHO cells. In kind it is cell-based.

Assay [3] has as its target T3, Adenosine receptor A2a. The experiment in a line: Agonist activity at human adenosine A2a receptor expressed in CHO cells assessed as stimulation of cAMP formation after 24 hrs. Type of assay: functional, cell-based. Background: cAMP levels reflect the balance of adenylyl cyclase and phosphodiesterase activity.
Target sequence in this assay (P29274 whole entry): as above
In assay [4] the target is T3, Adenosine receptor A2a. The experiment in a line: Displacement of [3H]4-[2-[7-amino-2-(2-furyl)-1,2,4-triazolo[1,5-a][1,3,5]triazin-5-yl-amino]ethylphenol from human adenosine A2a receptor K153A mutant expressed in COS-7 cells assessed as radioligand Bmax per mg of protein compound preincubated for 30 mins.
Target sequence in this assay (P29274 whole entry, looked up): as the sequence (P29274 whole entry) above
Assay [5] has as its target T3, Adenosine receptor A2a. The experiment in a line: Displacement of [3H]4-[2-[7-amino-2-(2-furyl)-1,2,4-triazolo[1,5-a][1,3,5]triazin-5-yl-amino]ethylphenol from human adenosine A2a receptor K150A mutant expressed in COS-7 cells assessed as radioligand Bmax per mg of protein compound preincubated for 30 mins.
Target sequence in this assay (P29274 whole entry, looked up): as the sequence (P29274 whole entry) above
The target of assay [6] is T3, Adenosine receptor A2a. The assay is described as follows: Displacement of [3H]4-[2-[7-amino-2-(2-furyl)-1,2,4-triazolo[1,5-a][1,3,5]triazin-5-yl-amino]ethylphenol from human adenosine A2a receptor expressed in HEK293 cells assessed as radioligand binding at 1 uM preincubated for 30 mins. In kind it is cell-based. Summed up:
(§1)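 Membranes of HEK293 cells stably expressing human A2A receptor were preincubated with compound (1 μM, 30 min). Membranes were then washed by repeated centrifugation cycles. Residual specific binding was measured with agonist [3H]CGS21680 (10 nM) or antagonist [3H]7 (1.0 nM) and expressed as percent binding remaining.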
Target sequence in this assay (P29274 whole entry): as above

The species entered for assay [7] is Homo sapiens. The experiment in a line: Selectivity ratio of Ki for human adenosine A3 receptor to Ki for human adenosine A2A receptor.
The species entered for assay [8] is Homo sapiens. The assay is described as follows: Selectivity ratio of Ki for human adenosine A1 receptor to Ki for human adenosine A2A receptor.
Assay [9] has as its target T3, Adenosine receptor A2a. The experiment in a line: Displacement of [3H]4-[2-[7-amino-2-(2-furyl)-1,2,4-triazolo[1,5-a][1,3,5]triazin-5-yl-amino]ethylphenol from wild type human adenosine A2a receptor expressed in COS-7 cells assessed as radioligand Kd compound preincubated for 30 mins.
Target sequence in this assay (P29274 whole entry): as above
Assay [10] deals with T3, Adenosine receptor A2a. The assay is described as follows: Displacement of [3H]2-[p-(2-carboxyethyl)phenyl-ethylamino]-5'-N-ethylcarboxamidoadenosine from human adenosine A2a receptor expressed in HEK293 cells assessed as radioligand binding at 1 uM preincubated for 30 mins. In kind it is cell-based. Summed up: as §1
Target sequence in this assay (P29274 whole entry): as above

The structures appear in SMILES notation. pEC50, pKd, pKi: −log10 of the molar value.

A word on the pKi: it is the Ki on a negative log10 scale, so that one unit is a factor of ten. Read a low pKi as a large Ki. As usually defined, the inhibition is the change of the read-out against control, counted positive when it falls. Read a low inhibition as a response near the control. Take `CCNC(=O)[C@H]1O[C@@H](n2cnc3c(N)nc(NCCc4ccc(CCC(=O)Nc5ccc(OC(=O)CCCCN=[N+]=[N-])c([N+](=O)[O-])c5)cc4)nc32)[C@H](O)[C@@H]1O`: the pKi is 5.74 on Adenosine receptor A3 and 5.36 at Adenosine receptor A2a [2]. Moreover, the inhibition in [1] amounted to 30%.
Turning to `CCNC(=O)[C@H]1O[C@@H](n2cnc3c(N)nc(NCCc4ccc(CCC(=O)Nc5ccc(OC(=O)CCCC[C@@H]6SC[C@@H]7NC(=O)N[C@@H]76)c([N+](=O)[O-])c5)cc4)nc32)[C@H](O)[C@@H]1O`, the pKi is 5.71 on Adenosine receptor A3 and 5.48 at Adenosine receptor A2a [2]. In addition, the inhibition in [1] is 37%.
For `CCNC(=O)[C@H]1O[C@@H](n2cnc3c(N)nc(NCCc4ccc(CCC(=O)Nc5ccc(O)c([N+](=O)[O-])c5)cc4)nc32)[C@H](O)[C@@H]1O`, the pKi on Adenosine receptor A3 is 6.77; on Adenosine receptor A1, 5.72; on Adenosine receptor A2a [2] it was 6.57.
A word on the pEC50: it is the negative decadic logarithm of the EC50, by convention in mol/L. As usually defined, the pKd is −log10 of the Kd, conventionally taken in molar units. With `CCNC(=O)[C@H]1O[C@@H](n2cnc3c(N)nc(NCCc4ccc(CCC(=O)Nc5ccc(OC(C)=O)c([N+](=O)[O-])c5)cc4)nc32)[C@H](O)[C@@H]1O`, the pEC50 on Adenosine receptor A2a [3] is 8.67. Further, the Bmax at Adenosine receptor A2a [4] is 1.65 pmol; on Adenosine receptor A2a [5] it was 0.2 pmol. The Activity on Adenosine receptor A2a [6] is 11%; at Adenosine receptor A2a [10], 19%. Besides, the Ratio Ki amounted to 9 in the assay filed under Homo sapiens [7] and 22 in the assay filed under Homo sapiens [8]. Moreover, the pKi is 6.68 at Adenosine receptor A3, 6.30 on Adenosine receptor A1 and 7.64 at Adenosine receptor A2a [2]. In addition, the pKd at Adenosine receptor A2a [9] was 8.65.

For the origin of these results see ChEMBL document CHEMBL3352600, “Structure-Based Design of Reactive Nucleosides for Site-Specific Modification of the A2A Adenosine Receptor” (ACS Med Chem Lett, 2014).
